{"data": "Measurements pooled from the literature", "target": "Serine/threonine-protein kinase DCLK1 (DCLK1, Homo sapiens, UniProt O15075)", "Residues used in one study (O15075 1-740)": "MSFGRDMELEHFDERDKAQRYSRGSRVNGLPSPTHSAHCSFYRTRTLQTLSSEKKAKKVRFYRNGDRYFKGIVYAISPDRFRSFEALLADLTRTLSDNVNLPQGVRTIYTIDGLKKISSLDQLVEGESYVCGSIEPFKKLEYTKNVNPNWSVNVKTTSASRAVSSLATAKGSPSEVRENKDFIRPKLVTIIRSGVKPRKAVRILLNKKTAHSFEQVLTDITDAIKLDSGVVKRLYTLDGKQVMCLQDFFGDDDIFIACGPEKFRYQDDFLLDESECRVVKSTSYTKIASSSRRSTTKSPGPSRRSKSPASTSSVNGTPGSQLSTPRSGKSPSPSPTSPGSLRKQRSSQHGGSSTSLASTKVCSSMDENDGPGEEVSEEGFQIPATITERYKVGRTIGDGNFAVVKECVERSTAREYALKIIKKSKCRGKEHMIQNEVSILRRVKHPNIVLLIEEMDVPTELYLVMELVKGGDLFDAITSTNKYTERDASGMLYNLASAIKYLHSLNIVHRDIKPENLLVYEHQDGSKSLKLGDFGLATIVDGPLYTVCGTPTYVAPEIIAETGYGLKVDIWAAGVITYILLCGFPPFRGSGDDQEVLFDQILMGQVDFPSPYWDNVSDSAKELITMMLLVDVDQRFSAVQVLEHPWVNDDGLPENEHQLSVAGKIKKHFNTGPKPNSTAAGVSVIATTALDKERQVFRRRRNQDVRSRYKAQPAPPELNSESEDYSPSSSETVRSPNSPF", "note": "Protocols differ between the studies behind these lines."}
{"SMILES": "CCCCC(=O)Nc1ccc(-c2ccc3ncn(CCC)c(=O)c3c2)cn1", "observed": "binding", "technique": "competition with immobilised ligand", "concentration": "0.5 µM", "quantity": "remaining binding", "result": "68%"}
{"SMILES": "N#Cc1ccc(NC(=O)Nc2ccccc2)cc1", "observed": "cell-free assay", "technique": "competition with immobilised ligand", "concentration": "25 µM", "quantity": "remaining binding", "result": "91%"}
{"SMILES": "C1=C/COCc2cc(ccc2OCCN2CCCC2)Nc2nccc(n2)-c2cccc(c2)COC/1", "observed": "cell-free assay", "concentration": "0.1 µM", "quantity": "remaining signal", "result": "100%"}
{"SMILES": "CC#CC(=O)N1CCC[C@H]1c1nc(-c2ccc(C(=O)Nc3ccccn3)cc2)c2c(N)nccn12", "observed": "enzyme activity", "mode": "inhibitor", "concentration": "1 µM", "quantity": "inhibition", "result": "15%"}
{"SMILES": "CC(C)S(=O)(=O)c1ccc2nccc(Nc3ccc4sc(C5CCCC5)nc4c3)c2c1", "observed": "enzyme activity", "mode": "inhibitor", "concentration": "1 µM", "quantity": "activity vs control", "result": "102%"}
{"SMILES": "C[C@H]1CC[C@H](n2c3cnccc3c3cnc(Nc4ccc5c(n4)CCN(C(=O)CO)C5)nc32)CC1", "observed": "cell-free assay", "concentration": "1 µM", "quantity": "remaining signal", "result": "75%"}
{"SMILES": "C=CC(=O)N1CCC([C@@H]2CCNc3c(C(N)=O)c(-c4ccc(Oc5ccccc5)cc4)nn32)CC1", "observed": "enzyme activity", "mode": "inhibitor", "concentration": "1 µM", "quantity": "inhibition", "result": "41%"}
{"SMILES": "CN1CCN(C(=O)c2ccc(NC(=O)Nc3ccc(N(C)c4ccnc(Nc5ccc(CS(C)(=O)=O)cc5)n4)cc3)cc2)CC1", "observed": "binding", "technique": "competition with immobilised ligand", "concentration": "1 µM", "quantity": "remaining binding", "result": "97%"}
{"SMILES": "COc1ccc2oc(-c3ccc4nc(N)oc4c3)c/c(=N\\c3ccccc3NC(=O)CCN)c2c1", "observed": "binding", "concentration": "1 µM", "quantity": "remaining binding", "result": "96%"}
